Experimental data taken from publication PMC2649974 (Proteins, 2009).

Experiments:
[1] = target: T1, human PMK (Homo sapiens, UniProt Q15126); format: binding; conditions: for Kd: read-out: Kd in all complexes, binary and ternary complexes, NMR, pH 6.5, 25 °C
T1 sequence (Q15126 1-192): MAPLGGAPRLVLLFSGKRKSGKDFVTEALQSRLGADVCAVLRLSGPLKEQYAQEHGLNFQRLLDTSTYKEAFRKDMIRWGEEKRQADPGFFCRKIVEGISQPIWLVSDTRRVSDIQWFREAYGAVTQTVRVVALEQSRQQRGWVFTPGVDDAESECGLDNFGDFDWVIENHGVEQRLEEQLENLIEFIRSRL
Outline: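 Uniformly 15N-labelled His6-tagged human PMK from E. coli BL21(DE3) Rosetta, Ni-purified. Held at 400-600 μM in 20 mM KH2PO4, 5 mM DTT, 10% D2O, 0.02% NaN3, pH 6.5, 25 °C. Mg-ADP (1:1 MgCl2) or M5P added in 100 μM steps to saturation, in either order. Fast-exchange 1H/15N shifts (15N scaled by 6.51) were fitted to a quadratic with total protein and ligand.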

[2] = target: T1, human PMK; conditions: previously reported Km values; cited from earlier work

Row | binding to PMK (in words) ([1]; compared to ATP or ADP, HSQC titration onto Apo-PMK) | Kd [1] [µM] | SMILES | Km [2] [µM]
1 | binds only weakly |  | Nc1ncnc2c1ncn2[C@@H]1O[C@H](COP(=O)(O)OP(=O)(O)NP(=O)(O)O)[C@@H](O)[C@H]1O [AMP-PNP] | 
2 |  | 6 to 60 | Nc1ncnc2c1ncn2[C@@H]1O[C@H](COP(=O)(O)OP(=O)(O)O)[C@@H](O)[C@H]1O [Mg-ADP, ADP] | 47 ± 5
3 |  | 6 to 60 | C[C@@](O)(CCOP(=O)(O)O)CC(=O)O [M5P, mevalonate 5-phosphate] | 34 ± 3
